Reference: ChEMBL document CHEMBL1145088, “Ascochlorin derivatives as ligands for nuclear hormone receptors” (J Med Chem, 2003)
pIC50: −log10 of the molar value.

What was measured:
[1] = target: T1, Estrogen receptor (Homo sapiens, UniProt P03372); experiment: Minimum effective concentration required to activate Estrogen receptor 1 (ER alpha); Not detected
T1 sequence (P03372 whole entry): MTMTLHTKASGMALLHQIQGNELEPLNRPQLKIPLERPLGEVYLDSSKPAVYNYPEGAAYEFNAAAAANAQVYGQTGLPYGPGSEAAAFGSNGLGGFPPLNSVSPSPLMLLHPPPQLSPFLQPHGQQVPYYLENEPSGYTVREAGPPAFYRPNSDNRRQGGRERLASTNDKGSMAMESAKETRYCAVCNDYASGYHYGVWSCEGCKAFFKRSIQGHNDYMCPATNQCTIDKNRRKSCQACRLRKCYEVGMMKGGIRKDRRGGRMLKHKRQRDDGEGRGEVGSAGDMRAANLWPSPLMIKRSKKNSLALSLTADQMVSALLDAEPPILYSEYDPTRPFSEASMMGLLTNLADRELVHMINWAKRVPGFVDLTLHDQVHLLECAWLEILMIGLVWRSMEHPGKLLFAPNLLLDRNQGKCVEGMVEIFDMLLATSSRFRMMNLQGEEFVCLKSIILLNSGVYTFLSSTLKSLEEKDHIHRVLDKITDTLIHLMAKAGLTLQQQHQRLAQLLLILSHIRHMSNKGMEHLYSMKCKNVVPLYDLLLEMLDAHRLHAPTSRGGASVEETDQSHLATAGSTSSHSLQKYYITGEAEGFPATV

[2] = target: T2, Estrogen receptor beta (Homo sapiens, UniProt Q92731); experiment: Minimum effective concentration required to activate Estrogen receptor 2 (ER beta); Not detected
[3] = system: U2OS (Homo sapiens); experiment: Concentration required for inhibition of U2OS cell growth
[4] = target: T3, Nuclear receptor subfamily 1 group I member 2 (Homo sapiens, UniProt O75469); experiment: Minimum effective concentration required to activate pregnane X receptor (PXR)
T3 sequence (O75469 whole entry): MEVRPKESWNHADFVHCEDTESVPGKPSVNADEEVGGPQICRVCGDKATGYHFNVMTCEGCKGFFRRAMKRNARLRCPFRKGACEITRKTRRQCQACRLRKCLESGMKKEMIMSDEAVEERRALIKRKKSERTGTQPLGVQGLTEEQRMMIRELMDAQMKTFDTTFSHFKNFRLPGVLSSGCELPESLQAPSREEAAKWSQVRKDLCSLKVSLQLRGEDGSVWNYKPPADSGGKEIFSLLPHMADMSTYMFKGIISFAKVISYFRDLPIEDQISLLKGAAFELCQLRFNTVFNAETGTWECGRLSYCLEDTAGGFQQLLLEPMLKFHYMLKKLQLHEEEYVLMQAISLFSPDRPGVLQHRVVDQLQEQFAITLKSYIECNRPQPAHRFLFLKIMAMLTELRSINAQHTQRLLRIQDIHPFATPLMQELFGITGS

[5] = target: T4, Peroxisome proliferator-activated receptor alpha (Homo sapiens) (UniProt Q07869); experiment: Minimum effective concentration for peroxisome proliferator activated receptor (PPAR alpha) activation
T4 sequence (whole entry): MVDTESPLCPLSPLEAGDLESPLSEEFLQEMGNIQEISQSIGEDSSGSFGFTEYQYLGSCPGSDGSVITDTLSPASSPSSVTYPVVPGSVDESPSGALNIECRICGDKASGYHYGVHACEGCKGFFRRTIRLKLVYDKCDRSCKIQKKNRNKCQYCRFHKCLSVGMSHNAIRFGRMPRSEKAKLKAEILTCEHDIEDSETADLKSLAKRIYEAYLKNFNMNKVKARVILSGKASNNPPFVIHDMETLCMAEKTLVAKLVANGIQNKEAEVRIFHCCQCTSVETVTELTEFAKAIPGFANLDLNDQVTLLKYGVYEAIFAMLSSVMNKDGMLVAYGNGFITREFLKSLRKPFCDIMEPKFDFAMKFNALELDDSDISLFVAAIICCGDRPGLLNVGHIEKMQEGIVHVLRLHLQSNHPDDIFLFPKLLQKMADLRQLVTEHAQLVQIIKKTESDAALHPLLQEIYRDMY

[6] = target: T5, Androgen receptor (Homo sapiens) (UniProt P10275); experiment: Minimum effective concentration for androgen receptor (AR) activation
T5 sequence (whole entry): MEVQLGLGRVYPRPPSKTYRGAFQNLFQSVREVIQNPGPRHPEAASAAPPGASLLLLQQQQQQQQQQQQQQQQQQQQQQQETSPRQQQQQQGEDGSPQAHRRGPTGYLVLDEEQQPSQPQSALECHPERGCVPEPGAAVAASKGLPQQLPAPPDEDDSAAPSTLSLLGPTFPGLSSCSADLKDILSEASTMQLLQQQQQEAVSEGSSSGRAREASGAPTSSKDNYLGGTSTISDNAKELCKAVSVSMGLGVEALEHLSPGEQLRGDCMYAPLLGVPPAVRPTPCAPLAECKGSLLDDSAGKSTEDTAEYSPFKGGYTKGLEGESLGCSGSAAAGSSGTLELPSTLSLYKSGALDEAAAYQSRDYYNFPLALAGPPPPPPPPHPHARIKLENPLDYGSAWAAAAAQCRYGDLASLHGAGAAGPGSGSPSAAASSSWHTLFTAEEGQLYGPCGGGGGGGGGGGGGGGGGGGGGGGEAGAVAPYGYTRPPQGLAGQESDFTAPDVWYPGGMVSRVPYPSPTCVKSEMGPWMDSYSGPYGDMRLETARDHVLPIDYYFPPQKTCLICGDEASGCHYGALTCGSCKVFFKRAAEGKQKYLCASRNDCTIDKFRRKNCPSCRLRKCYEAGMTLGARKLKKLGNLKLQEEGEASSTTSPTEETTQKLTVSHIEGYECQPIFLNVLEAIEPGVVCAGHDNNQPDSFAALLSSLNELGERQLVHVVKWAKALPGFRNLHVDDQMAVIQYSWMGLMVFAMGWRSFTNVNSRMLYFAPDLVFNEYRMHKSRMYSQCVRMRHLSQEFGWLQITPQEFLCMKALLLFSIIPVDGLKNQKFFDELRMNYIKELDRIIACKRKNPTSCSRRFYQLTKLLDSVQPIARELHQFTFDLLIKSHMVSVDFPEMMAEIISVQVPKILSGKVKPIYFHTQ

[7] = target: T2, Estrogen receptor beta; experiment: Minimum effective concentration for Estrogen receptor 2 (ER beta) inhibition
How it was run: (§1)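 U2OS cells were calcium-phosphate co-transfected with an ER expression vector (2 µg), an ER reporter plasmid (4 µg) and pCMV-β-galactosidase (4 µg) as internal control. After 12 h cells were PBS-washed and recovered 4 h, then trypsinized and exposed to drugs for 20 h. Lysate reporter activity was normalised to β-gal and expressed as stimulation index; triplicate cultures.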

[8] = target: T6, Estrogen receptor (Homo sapiens) (UniProt P03372); experiment: Minimum effective concentration for Estrogen receptor 1 (ER alpha) inhibition
T6 sequence (whole entry): T1 sequence (P03372 whole entry)
How it was run: as §1

T2 sequence (Q92731 whole entry): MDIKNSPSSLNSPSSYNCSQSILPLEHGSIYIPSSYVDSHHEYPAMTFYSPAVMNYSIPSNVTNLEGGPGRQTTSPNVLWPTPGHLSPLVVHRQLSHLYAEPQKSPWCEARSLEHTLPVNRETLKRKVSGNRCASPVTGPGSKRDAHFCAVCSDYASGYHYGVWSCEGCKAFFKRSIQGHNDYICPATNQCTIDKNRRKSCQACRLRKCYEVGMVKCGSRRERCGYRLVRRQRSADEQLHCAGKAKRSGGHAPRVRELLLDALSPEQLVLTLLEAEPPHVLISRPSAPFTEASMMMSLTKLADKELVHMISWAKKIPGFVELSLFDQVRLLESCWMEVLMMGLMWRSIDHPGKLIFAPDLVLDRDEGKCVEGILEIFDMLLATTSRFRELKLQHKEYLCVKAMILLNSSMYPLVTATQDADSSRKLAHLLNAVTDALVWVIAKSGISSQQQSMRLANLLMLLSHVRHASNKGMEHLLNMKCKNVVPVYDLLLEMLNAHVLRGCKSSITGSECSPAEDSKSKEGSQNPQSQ

Row | MEC [1] | MEC [2] | pIC50 [3] | MEC [4] [µM] | MEC [5] [µM] | MEC [6] [µM] | Compound | MEC [7] [µM] | MEC [8] [µM]
1 | Not Active | Not Active | 4.25 | 1 | 10 | – | C/C(=C\Cc1c(O)c(Cl)c(C)c(C=O)c1O)CC/C=C(\C)C1=CC(=O)C(C)(C)O1 | – | –
2 | Not Active | Not Active | 4.49 | 1 | – | 1 | CC(=O)Oc1c(Cl)c(C)c(C(=O)O)c(OC(C)=O)c1C/C=C(C)/C=C/[C@@]1(C)[C@H](C)CCC(=O)[C@@H]1C | – | –

Row | Compound | MEC [1] | MEC [2] | pIC50 [3] | MEC [4] [µM] | MEC [5] [µM] | MEC [6] [µM] | MEC [7] [µM] | MEC [8] [µM]
3 | CC(/C=C/[C@@]1(C)[C@H](C)CCC(=O)[C@@H]1C)=C\Cc1c(O)c(Cl)c(C)c(C=O)c1O [ASCOCHLORIN] | – | – | 6.00 | 1 | – | – | 1 | 1
